The results in this text go back to ChEMBL document CHEMBL3044706, “Lignans and neolignans from Brassica fruticulosa: effects on seed germination and plant growth” (2003).

Test [1] concerns Lactuca sativa. The test is described as follows: Inhibition of shoot elongation in Lactuca sativa (lettuce) at 10^-4 to 10^-9 M after 5 days relative to control. It is filed as functional, organism-based. The method, boiled down: (§1)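 Lettuce seeds, 25 per 50 mm Petri dish on one Whatman No. 1 filter paper, with 2.5 mL test solution in 10 mM MES pH 6 (10^-4 M, diluted to 10^-9 M). Dishes were Parafilm-sealed and kept at 25 °C in the dark. Germination was scored daily for 5 days, then root/shoot lengths were measured on plants frozen at -20 °C. Four replicates, expressed as % difference from parallel control, with Student's t-test.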

Test [2] has as its system Solanum lycopersicum. The test is described as follows: Stimulation of shoot elongation in Solanum lycopersicum (tomato) at 10^-4 to 10^-9 M after 5 days relative to control. Format: functional, organism-based. The method, boiled down: (§2)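 Seeds (cress 3 days, tomato 5 days, onion 7 days), 25 per 90 mm Petri dish on one Whatman No. 1 filter paper, with 5 mL test solution in 10 mM MES pH 6 (10^-4 M, diluted to 10^-9 M). Dishes were sealed and kept at 25 °C in the dark. Germination was scored daily, then root/shoot lengths were taken after freezing at -20 °C. Four replicates, expressed as % difference from control, with t-test.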

For test [3], the system named is Allium cepa. The test is described as follows: Stimulation of shoot elongation in Allium cepa (onion) at 10^-4 to 10^-9 M after 7 days relative to control. It is filed as functional, organism-based. A digest of the protocol:
as §2

Test [4] relates to Lepidium sativum. The test is described as follows: Inhibition of shoot elongation in Lepidium sativum at 10^-4 to 10^-9 M after 3 days relative to control. Format: functional. The method, boiled down: as §2
Test [5] has as its system Lactuca sativa. Put plainly: Inhibition of seed germination in Lactuca sativa (lettuce) at 10^-9 M after 5 days relative to control. Format: functional. The note with it: 120 h. The method, boiled down:
as §1

The subject of test [6] is Solanum lycopersicum. The test is described as follows: Inhibition of shoot elongation in Solanum lycopersicum (tomato) at 10^-4 to 10^-9 M after 5 days relative to control. It is filed as functional, organism-based. The method, boiled down:
as §2

The subject of test [7] is Solanum lycopersicum. The test is described as follows: Effect on root elongation in Solanum lycopersicum (tomato) at 10^-4 to 10^-9 M after 5 days relative to control. It is filed as functional, organism-based. The method, boiled down:
as §2

In test [8] the test system is Lactuca sativa. The test is described as follows: Effect on root elongation in Lactuca sativa (lettuce) at 10^-4 to 10^-9 M after 5 days relative to control. It is filed as functional, organism-based. A digest of the protocol:
as §1

In test [9] the test system is Allium cepa. The test is described as follows: Inhibition of shoot elongation in Allium cepa (onion) at 10^-4 to 10^-9 M after 7 days relative to control. It is filed as functional, organism-based. A digest of the protocol:
as §2

Test [10] concerns Lepidium sativum. Put plainly: Effect on root elongation in Lepidium sativum at 10^-4 to 10^-9 M after 3 days relative to control. Format: functional, organism-based. The method, boiled down:
as §2

In test [11] the test system is Allium cepa. The test is described as follows: Effect on seed germination in Allium cepa (onion) at 10^-4 to 10^-9 M after 7 days relative to control. It is filed as functional, organism-based. The method, boiled down: as §2
Test [12] relates to Lactuca sativa. The test is described as follows: Stimulation of shoot elongation in Lactuca sativa (lettuce) at 10^-4 to 10^-9 M after 5 days relative to control. Format: functional, organism-based. A digest of the protocol:
as §1

For test [13], the system named is Solanum lycopersicum. The test is described as follows: Effect on seed germination in Solanum lycopersicum (tomato) at 10^-4 to 10^-9 M after 5 days relative to control. It is filed as functional, organism-based. The method, boiled down:
as §2

The test system of test [14] is Lepidium sativum. The test is described as follows: Effect on seed germination in Lepidium sativum at 10^-4 to 10^-9 M after 3 days relative to control. Format: functional, organism-based. A digest of the protocol:
as §2

Test [15] deals with Lactuca sativa. The test is described as follows: Inhibition of seed germination in Lactuca sativa (lettuce) at 10^-4 to 10^-9 M after 5 days relative to control. It is filed as functional. The method, boiled down: as §1
The test system of test [16] is Allium cepa. The test is described as follows: Stimulation of root elongation in Allium cepa (onion) at 10^-4 to 10^-9 M after 7 days relative to control. It is filed as functional, organism-based. A digest of the protocol:
as §2

As a reminder, the inhibition is the drop in the measured response relative to a control, in per cent.

Calls of active or inactive are those of the source. No cut-off for these calls is given here.

As for `COc1cc(C[C@H]2CO[C@H](c3ccc(O)c(OC)c3)[C@H]2CO)ccc1O` (racemic) [LARICIRESINOL], the inhibition entry in the test with Lactuca sativa [1], in the test with Solanum lycopersicum [6], with Allium cepa [9] and with Lactuca sativa [15] was “Active” each time. Besides, the result in the test on Solanum lycopersicum [2], in the test with Allium cepa [3], in the test on Lactuca sativa [12] and with Allium cepa [16] was Active. The “inhibition (INH)” value with Lepidium sativum [4] stood at 30%. The compound also came in with an inhibition at 0.001 µM in the test with Lactuca sativa [5] of 75%. For the same compound, the outcome with Solanum lycopersicum [7], in the test on Lactuca sativa [8], in the test with Lepidium sativum [10], in the test with Allium cepa [11], in the test on Solanum lycopersicum [13] and in the test on Lepidium sativum [14] was inactive.
